The record followed here is ChEMBL document CHEMBL1134569, “Synthesis and in vitro and in vivo antimalarial activity of new 4-anilinoquinolines” (J Med Chem, 2001).

Data set [1] concerns Plasmodium falciparum. The experiment in a line: Inhibitory activity against chloroquine-resistant Plasmodium falciparum FcB1R. The data set is classed as functional, organism-based. Particulars: Plasmodium falciparum.
The nature of data set [2]: Cytotoxicity upon MRC-5 cells (diploid embryonic lung cell line) at 32 uM. The data set is classed as cell-based, MRC5. Particulars: human. In a few lines:
(§1)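 MRC-5 human diploid embryonic lung cells seeded at 5000/well, washed after 24 h, then given 2-fold drug dilutions in RPMI + 5% FCS (final DMSO below 0.5%). Incubated at 37 °C, 5% CO₂, for 7 days. MTT read-out at 540 nm, scored as percent absorbance reduction versus untreated controls.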

The nature of data set [3]: Cytotoxicity upon MPMs (mouse peritoneal macrophages) at 8 uM. In a few lines: (§2)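 Mouse peritoneal macrophages harvested 48 h after potato-starch stimulation and seeded at 30000 cells/well. After 24 h, washed and exposed to 2-fold drug dilutions in RPMI + 5% FCS (final DMSO below 0.5%) at 37 °C, 5% CO₂, for 7 days. Toxicity scored microscopically as toxic or not versus untreated controls.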

Data set [4] can be described thus: Cytotoxicity upon MRC-5 cells (diploid embryonic lung cell line) at 8 uM. The data set is classed as cell-based, MRC5. Particulars: human. In a few lines: as §1
A short description of data set [5]: Cytotoxicity upon MPMs (mouse peritoneal macrophages) at 32 uM. In a few lines:
as §2

Data set [6] can be described thus: Cytotoxicity upon MPMs (mouse peritoneal macrophages) at 2 uM conc.; Toxic. The gist of the method: as §2
Data set [7] in a line: Cytotoxicity upon MRC-5 cells (diploid embryonic lung cell line) at 1 uM. The data set is classed as cell-based, MRC5. Particulars: human. In a few lines:
as §1

Data set [8] can be described thus: Cytotoxicity upon MRC-5 cells (diploid embryonic lung cell line) at 12.5 uM. The data set is classed as cell-based, MRC5. Particulars: human. In a few lines:
as §1

The nature of data set [9]: Cytotoxicity upon MPMs (mouse peritoneal macrophages) at 6.3 uM. The gist of the method: as §2
A short description of data set [10]: Cytotoxicity upon MRC-5 cells (diploid embryonic lung cell line) at 3.1 uM. Particulars: human. The data set is classed as cell-based, MRC5. The gist of the method: as §1
Data set [11] can be described thus: Cytotoxicity upon MPMs (mouse peritoneal macrophages) at 12.5 uM conc.; Toxic. In a few lines:
as §2

Data set [12] can be described thus: Cytotoxicity upon MRC-5 cells (diploid embryonic lung cell line) at 6.3 uM. In kind it is cell-based, MRC5. Particulars: human. In a few lines:
as §1

A short description of data set [13]: Cytotoxicity upon MPMs (mouse peritoneal macrophages) at 3.1 uM conc.;NT=No Toxicity. In a few lines:
as §2

Data set [14] in a line: Cytotoxicity upon MPMs (mouse peritoneal macrophages) at 2 uM. In a few lines: as §2
Data set [15] is described as follows: Cytotoxicity upon MRC-5 cells (diploid embryonic lung cell line) at 25 uM conc. The data set is classed as cell-based, MRC5. Particulars: human. The gist of the method: as §1
Data set [16] in a line: Cytotoxicity upon MRC-5 cells (diploid embryonic lung cell line) at 1.6 uM conc. The data set is classed as cell-based, MRC5. Particulars: human. In a few lines: as §1

A word on the IC50: it is the point on the concentration scale where inhibition reaches its midpoint. As for `CCN(CC)c1ccc(CN2CCN(Cc3cc(NC(=O)CN4CCCCC4)cc(Nc4ccnc5cc(Cl)ccc45)c3)CC2)cc1`, in [1], the IC50 was determined as 11.9 nM. In [2], the cytotoxicity at 32 µM is 100%. Besides, the results for the Cytotoxicity result in [3], in data set [5] and in [6] were “Cytotoxicity upon MPMs at 32 uM”, “Cytotoxicity upon MPMs at 32 uM” and “Toxic”, respectively. In data set [4], this compound gave a cytotoxicity at 8 µM of 100%. Besides, the cytotoxicity at 1 µM in data set [7] turned out to be 100%.

Turning to `CCN(CC)Cc1cc(NC(=O)CN2CCCCC2)cc(Nc2ccnc3cc(Cl)ccc23)c1`, in data set [1], the IC50 stood at 8.2 nM. Besides, the cytotoxicity at 32 µM in [2] is 100%. Further, the Cytotoxicity entry in data set [3] is “Cytotoxicity upon MPMs at 32 uM”; in [5] it was “Cytotoxicity upon MPMs at 32 uM”; in data set [6], “Toxic”. For the same compound, the cytotoxicity at 8 µM in [4] worked out at 100%. Besides, in [7], the cytotoxicity at 1 µM came out at 0%.

The compound `CC1CCN(CCCCCCCCCCCC(=O)Nc2cc(CO)cc(Nc3ccnc4cc(Cl)ccc34)c2)CC1` returned a cytotoxicity at 12.5 µM in data set [8] of 100%. Further, the IC50 in data set [1] was found to be 86 nM. Besides, the NT result in [9] and in data set [13] was “Cytotoxicity upon MPMs at 6.3 uM” in each case. In addition, the cytotoxicity at 3.1 µM in [10] came to 0%. Further, in data set [11], the Cytotoxicity entry is given as “Toxic”. Also, the cytotoxicity at 6.3 µM in [12] turned out to be 0%.

`O=C(CN1CCCCC1)Nc1cc(COC(=O)c2ccccc2)cc(Nc2ccnc3cc(Cl)ccc23)c1` yielded an IC50 in data set [1] of 75.5 nM. Besides, the NT result in data set [9] and in data set [14] was “Cytotoxicity upon MPMs at 2 uM” each time. Further, the Cytotoxicity result in [11] is recorded as “Toxic”. In data set [15], the cytotoxicity at 25 µM amounted to 66%. Besides, the cytotoxicity at 1.6 µM in data set [16] came to 20%. Besides, the cytotoxicity at 6.3 µM in [12] amounted to 38%.

Consider `CCN(CC)CC(=O)Nc1cc(CO)cc(Nc2ccnc3cc(Cl)ccc23)c1`, for which the cytotoxicity at 12.5 µM in data set [8] was found to be 0%. Also, in data set [1], 41.6 nM corresponded to half-maximal inhibition (IC50). Also, the NT entry in data set [9] and in data set [13] was “Cytotoxicity upon MPMs at 6.3 uM” each time. In data set [10], this compound yielded a cytotoxicity at 3.1 µM of 0%. In addition, the Cytotoxicity result in data set [11] was “Toxic”. In data set [12], the cytotoxicity at 6.3 µM came out at 0%.

For the compound `O=C(CCl)Nc1cc(CO)cc(Nc2ccnc3cc(Cl)ccc23)c1`, the cytotoxicity at 12.5 µM in data set [8] came out at 92%. Further, the IC50 in data set [1] was more than 1000 nM. In addition, the NT entry in [9] and in data set [13] was “Cytotoxicity upon MPMs at 6.3 uM” throughout. Also, in data set [10], the cytotoxicity at 3.1 µM is 0%. In data set [11], the Cytotoxicity result is “Toxic”. This compound also came in with a cytotoxicity at 6.3 µM in data set [12] of 0%.

In turn, `O=C(CN1CCCC1)Nc1cc(CO)cc(Nc2ccnc3cc(Cl)ccc23)c1` had a cytotoxicity at 12.5 µM in data set [8] of 0%. In [1], this compound had an IC50 of 44 nM. Besides, the NT result in data set [9] and in data set [13] was “Cytotoxicity upon MPMs at 6.3 uM” each time. For the same compound, the cytotoxicity at 3.1 µM in data set [10] came out at 0%. In [11], the Cytotoxicity result is given as “Toxic”. The compound also came in with a cytotoxicity at 6.3 µM in [12] of 0%.

The compound `O=C(CN1CCCCC1)Nc1cc(CNCc2ccc(Cl)cc2)cc(Nc2ccnc3cc(Cl)ccc23)c1` yielded an IC50 in data set [1] of 4.6 nM. Besides, in data set [2], the cytotoxicity at 32 µM was found to be 100%. Further, the results for the Cytotoxicity result in [3], in data set [5] and in [6] were “Cytotoxicity upon MPMs at 32 uM”, “Cytotoxicity upon MPMs at 32 uM” and “Toxic”, respectively. The compound further came in with a cytotoxicity at 8 µM in data set [4] of 100%. For the same compound, in data set [7], the cytotoxicity at 1 µM stood at 100%.

On to `CC1CCN(CCC(=O)Nc2cc(CO)cc(Nc3ccnc4cc(Cl)ccc34)c2)CC1`, for which, in data set [8], the cytotoxicity at 12.5 µM came to 100%. Besides, the IC50 in data set [1] is 136 nM. Also, the NT entry in [9] and in data set [13] was “Cytotoxicity upon MPMs at 6.3 uM” each time. Besides, in data set [10], the cytotoxicity at 3.1 µM came out at 0%. In [11], the Cytotoxicity result is “Toxic”. Moreover, in data set [12], the cytotoxicity at 6.3 µM came out at 0%.
